Consider four compounds from ChEMBL document CHEMBL1124666, “Novel linked antiviral and antitumor agents related to netropsin and distamycin: synthesis and biological evaluation” (1989).

The test system of one test is Human alphaherpesvirus 2. The test is described as follows: Minimum inhibitory concentration against Herpes simplex virus 2(G). In kind it is functional.
A further test relates to P388. The test is described as follows: Inhibitory effect on the proliferation of murine leukemia (P388) cells. The class given is functional. The conditions noted are these: Mus musculus, read-out: ID50 (the source's name).
The subject of test [1] is Vaccinia virus. The test is described as follows: (§1) Minimum inhibitory concentration against vaccinia virus in primary rabbit kidney cell cultures of experiment 2. The class given is functional. The note with it: Orthopoxvirus vaccinia.
The nature of test [2]: Inhibitory effect on the proliferation of human T-lymphoblast (Molt/4F) cells. In kind it is functional. The note with it: read-out: ID50 (the source's name).
The subject of test [3] is Vaccinia virus. Put plainly: Minimum cytotoxic concentration against vaccinia virus embryonic skin muscle cell cultures. The class given is functional. The conditions noted are these: Orthopoxvirus vaccinia.
Test [4] concerns Vaccinia virus. The test is described as follows: Minimum inhibitory concentration against vaccinia virus in Vero cell cultures of experiment 1. The class given is functional. The note with it: Orthopoxvirus vaccinia.
The test system of test [5] is Vaccinia virus. Put plainly: Minimum inhibitory concentration against vaccinia virus embryonic skin muscle cell cultures. The note with it: Orthopoxvirus vaccinia. In kind it is functional.
Test [6] deals with Vaccinia virus. The test is described as follows: Minimum cytotoxic concentration against vaccinia virus in Vero cell cultures. In kind it is functional. The note with it: Orthopoxvirus vaccinia.
For test [7], the system named is Vesicular stomatitis virus. The test is described as follows: Minimum inhibitory concentration against Vesicular stomatitis virus. The class given is functional.
For test [8], the system named is Vaccinia virus. The test is described as follows: Minimum cytotoxic concentration against vaccinia virus in primary rabbit kidney cell cultures. In kind it is functional. The note with it: Orthopoxvirus vaccinia.
Test [9] concerns FM3A. Put plainly: Inhibitory effect on the proliferation of murine mammary carcinoma (FM3A) cells. In kind it is functional. The conditions noted are these: Mus musculus, read-out: ID50 (the source's name).
The subject of test [10] is Vaccinia virus. The test is described as follows: Minimum inhibitory concentration against Vaccinia virus. The class given is functional. The note with it: Orthopoxvirus vaccinia.
The subject of a further test is Human alphaherpesvirus 1. The test is described as follows: Minimum inhibitory concentration against Herpes simplex virus 1(KOS). In kind it is functional.
Test [11] is described as follows: Minimum cytotoxic concentration in primary rabbit kidney (PRK) cell cultures. In kind it is functional, Oryctolagus cuniculus.
Test [12] relates to L1210. Put plainly: Inhibitory effect on the proliferation of murine leukemia (L1210) cells. In kind it is functional. The note with it: Mus musculus, read-out: ID50 (the source's name).
For test [13], the system named is Raji. Put plainly: Inhibitory effect on the proliferation of human B lymphoblast (Raji) cells. In kind it is functional. The conditions noted are these: read-out: ID50 (the source's name).
In test [14] the test system is Vaccinia virus. Put plainly: Minimum inhibitory concentration against vaccinia virus in Vero cell cultures of experiment 2. The conditions noted are these: Orthopoxvirus vaccinia. The class given is functional.
Test [15] concerns Vaccinia virus. The test is described as follows: Minimum cytotoxic concentration against vaccinia virus in HeLa cell cultures. The class given is functional. The note with it: Orthopoxvirus vaccinia.
The next test has as its system Calf thymus DNA. Put plainly: Relative binding constant to calf thymus DNA. The class given is nucleic-acid assay. The note with it: Bos taurus. The method, boiled down:
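Ethidium displacement: Tris-EDTA buffer pH 8 with 1.3 μM ethidium bromide and calf thymus DNA (1.35 μM final); drug aliquots added, fluorescence read after a few minutes' equilibration (excitation 525 nm, emission 600 nm). Drug level giving 50% fluorescence decrease converted to relative binding constant taking ethidium binding constant as 10^7 M-1.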

Test [16] deals with Vaccinia virus. Put plainly: Minimum inhibitory concentration against vaccinia virus in primary rabbit kidney cell cultures of experiment 1. The class given is functional. The note with it: Orthopoxvirus vaccinia.
In test [17] the test system is Vaccinia virus. The description is as §1. In kind it is functional, Orthopoxvirus vaccinia. The note with it: Orthopoxvirus vaccinia; read-out: MIC.
Test [18] in a line: Inhibition of Moloney Murine Leukemia Associated Reverse Transcriptase. In kind it is functional, Mus musculus.
Test [19] relates to Vaccinia virus. Put plainly: Minimum inhibitory concentration against vaccinia virus in HeLa cell cultures. In kind it is functional. The conditions noted are these: Orthopoxvirus vaccinia.
Test [20] relates to L1210. The test is described as follows: Inhibitory effect on the proliferation of murine leukemia (L1210 ) cells. The class given is functional. The conditions noted are these: Mus musculus, read-out: ID50 (the source's name).
Test [21] in a line: Inhibitory effect on the proliferation of human T-lymphoblast (Molt/4F ) cells. The class given is functional. The note with it: read-out: ID50 (the source's name).
The test system of test [22] is Raji. The test is described as follows: Inhibitory effect on the proliferation of human B lymphoblast (Raji ) cells. The class given is functional. The note with it: read-out: ID50 (the source's name).
For test [23], the system named is FM3A. Put plainly: Inhibitory effect on the proliferation of murine mammary carcinoma (FM3A ) cells. The note with it: Mus musculus, read-out: ID50 (the source's name). In kind it is functional.

For the compound `Cl.Cl.Cn1cc(NC(=O)c2cc(NC(=O)Nc3cc(C(=O)Nc4cc(C(=O)NCCC(=N)N)n(C)c4)n(C)c3)cn2C)cc1C(=O)NCCC(=N)N`, the MIC against Human alphaherpesvirus 2 was 20 µg/mL; against Vaccinia virus [1], 7 µg/mL; in the test on Vaccinia virus [4] it was 20 µg/mL; in the test with Vaccinia virus [5], 2 µg/mL; in test [7] it was more than 40 µg/mL; in the test on Vaccinia virus [10], 7 µg/mL. Also, the MIC in the test with Human alphaherpesvirus 1 is more than 10 µg/mL; with Vaccinia virus [14], 20 µg/mL; with Vaccinia virus [16], 7 µg/mL; with Vaccinia virus [17] it was 20 µg/mL. Moreover, the IC50 with P388 was 8 µg/mL; in [2], more than 100 µg/mL; in the test on FM3A [9], more than 100 µg/mL; with L1210 [12], more than 100 µg/mL; with Raji [13], more than 100 µg/mL. Moreover, the MCC in the test on Vaccinia virus [3] is 100 µg/mL; in the test with Vaccinia virus [6], more than 40 µg/mL; with Vaccinia virus [8] it was 40 µg/mL; in test [11] it was more than 40 µg/mL; in the test on Vaccinia virus [15], more than 40 µg/mL. For the same compound, the Binding constant in the test with Calf thymus DNA worked out at 5.6e+07 M⁻¹.
For the compound `Cl.Cl.Cn1cc(NC(=O)c2cc(NC(=O)CCCCCCCCCCC(=O)Nc3cc(C(=O)Nc4cc(C(=O)NCCC(=N)N)n(C)c4)n(C)c3)cn2C)cc1C(=O)NCCC(=N)N`, the MIC against Human alphaherpesvirus 2 is 7 µg/mL; in the test with Vaccinia virus [4] it was more than 40 µg/mL; in the test on Vaccinia virus [5] it was 0.2 µg/mL; in test [7], more than 10 µg/mL; in the test on Vaccinia virus [10] it was 2 µg/mL; in the test on Human alphaherpesvirus 1, more than 10 µg/mL. Also, the MIC against Vaccinia virus [19] and in the test on Vaccinia virus [16] was 2 µg/mL each time. The IC50 with P388 was found to be 4.8 µg/mL. Moreover, the MCC in the test on Vaccinia virus [3] is more than 40 µg/mL; in the test on Vaccinia virus [6] it was more than 100 µg/mL; in the test on Vaccinia virus [8], more than 40 µg/mL; in test [11], more than 40 µg/mL; in the test on Vaccinia virus [15] it was more than 40 µg/mL. Further, in test [18], the ID50 worked out at 9.1 µg/mL. The Binding constant in the test with Calf thymus DNA was determined as 2.2e+07 M⁻¹.
In the case of `Cl.Cl.Cn1cc(NC(=O)c2cc(NC(=O)CC(=O)Nc3cc(C(=O)Nc4cc(C(=O)NCCC(=N)N)n(C)c4)n(C)c3)cn2C)cc1C(=O)NCCC(=N)N`, the IC50 was determined as 28.5 µg/mL in the test with L1210 [20]; 0.91 µg/mL in the test on P388; 2.85 µg/mL in test [21]; 3.39 µg/mL with Raji [22]; 5.87 µg/mL in the test on FM3A [23]. In addition, the MIC against Human alphaherpesvirus 2 is more than 4 µg/mL; against Vaccinia virus [1], 2 µg/mL; with Vaccinia virus [4], 2 µg/mL; with Vaccinia virus [5], 0.2 µg/mL; in test [7], more than 10 µg/mL; against Vaccinia virus [10], 0.2 µg/mL. The MIC against Human alphaherpesvirus 1 is more than 4 µg/mL; against Vaccinia virus [14], 2 µg/mL; in the test with Vaccinia virus [16], 2 µg/mL; in the test with Vaccinia virus [17], 2 µg/mL. In addition, the MCC is more than 40 µg/mL with Vaccinia virus [3]; more than 40 µg/mL in the test on Vaccinia virus [6]; 40 µg/mL with Vaccinia virus [8]; more than 10 µg/mL in [11]; more than 40 µg/mL in the test with Vaccinia virus [15]. In addition, the ID50 in [18] stood at 39 µg/mL. This compound had a Binding constant in the test on Calf thymus DNA of 3.6e+07 M⁻¹.
For `Cl.Cl.Cn1cc(NC(=O)c2cc(NC(=O)CCCCCCCCC(=O)Nc3cc(C(=O)Nc4cc(C(=O)NCCC(=N)N)n(C)c4)n(C)c3)cn2C)cc1C(=O)NCCC(=N)N`, the IC50 was determined as 4.21 µg/mL in the test with L1210 [20]; 0.98 µg/mL in the test with P388; 2.97 µg/mL in test [21]; 3.24 µg/mL in the test with Raji [22]; 22.1 µg/mL in the test with FM3A [23]. The MIC in the test with Human alphaherpesvirus 2 is more than 10 µg/mL; with Vaccinia virus [1], 2 µg/mL; against Vaccinia virus [4] it was 20 µg/mL; in the test on Vaccinia virus [5] it was 0.2 µg/mL; in [7], more than 10 µg/mL; with Vaccinia virus [10], 0.7 µg/mL. In addition, the MIC with Human alphaherpesvirus 1 is more than 10 µg/mL; against Vaccinia virus [14] it was more than 40 µg/mL; in the test with Vaccinia virus [16] it was 2 µg/mL; in the test with Vaccinia virus [17] it was 20 µg/mL. For the same compound, the MCC in the test with Vaccinia virus [3] was more than 100 µg/mL; in the test with Vaccinia virus [6], more than 40 µg/mL; in the test on Vaccinia virus [8], more than 40 µg/mL; in test [11] it was more than 40 µg/mL; with Vaccinia virus [15], 100 µg/mL. This compound also came in with an ID50 in [18] of 20.9 µg/mL. The same compound yielded a Binding constant with Calf thymus DNA of 1.7e+07 M⁻¹.
